Our source for the IC50 values is ChEMBL document CHEMBL1143924, “Discovery of 2-amino-6-carboxamidobenzothiazoles as potent Lck inhibitors” (Bioorg Med Chem Lett, 2008).

What all share (format): functional, cell-based
Assay [1] deals with BaF3. Put plainly: Antiproliferative activity against Lck transformed mouse BaF3 cells after 48 hrs by luciferase assay. The conditions noted are these: BaF3, 48 h. The gist of the method: (§1)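 BaF3 cells transformed with the named kinase, 25,000 cells per well, exposed to serial inhibitor dilutions or DMSO for 48 h. Luciferase expression, read by Bright-Glo luminescence, served as the measure of proliferation/survival.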

The subject of assay [2] is BaF3. The assay is described as follows: Antiproliferative activity against InsR transformed mouse BaF3 cells. The essentials:
as §1

The subject of assay [3] is BaF3. The assay is described as follows: Antiproliferative activity against Lyn transformed mouse BaF3 cells. The gist of the method: as §1
Assay [4] has as its system BaF3. The assay is described as follows: Antiproliferative activity against Src transformed mouse BaF3 cells. The gist of the method:
as §1

The test system of assay [5] is BaF3. The assay is described as follows: Antiproliferative activity against Sky transformed mouse BaF3 cells. The essentials: as §1
The test system of assay [6] is BaF3. The assay is described as follows: Antiproliferative activity against JAK3 transformed mouse BaF3 cells. The gist of the method:
as §1

Assay [7] has as its system BaF3. The assay is described as follows: Antiproliferative activity against KDR transformed mouse BaF3 cells. The essentials:
as §1

In assay [8] the test system is BaF3. Put plainly: Antiproliferative activity against Alk transformed mouse BaF3 cells. The gist of the method:
as §1

For assay [9], the system named is BaF3. Put plainly: Antiproliferative activity against FGFR3 transformed mouse BaF3 cells. The gist of the method: as §1
In assay [10] the test system is BaF3. The assay is described as follows: Antiproliferative activity against FLT3 transformed mouse BaF3 cells. The gist of the method:
as §1

Assay [11] deals with Jurkat. Put plainly: Inhibition of phorbol myristate acetate and ionomycin induced IL2 promoter activity in human Jurkat cells after 5 hrs. The essentials:
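Jurkat IL-2 promoter-luciferase cells, 50,000 per well, stimulated with PMA plus ionomycin, added as an equal volume of solution containing PMA at 40 ng/mL (concentration before mixing). IL-2 promoter activity read as luciferase signal by Bright-Glo.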

The subject of assay [12] is Jurkat. The assay is described as follows: Inhibition of ant-CD3+CD28 antibodies induced IL2 promoter activity in human Jurkat cells after 5 hrs. The gist of the method: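 Wells coated with anti-mouse IgG in sodium bicarbonate buffer, then loaded with OKT3 (mouse anti-human CD3) and mouse anti-human CD28 antibodies, then washed. Jurkat cells carrying IL-2 promoter-driven luciferase, 100,000 per well, incubated 5 h on the bound antibodies. Luciferase read-out by Bright-Glo.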

In the assay with BaF3 [1], `CCNC(=O)Nc1nc2ccc(C(=O)Nc3cc(NC(=O)c4cc(F)cc(C(F)(F)F)c4)ccc3C)cc2s1` registered an IC50 of 7 nM. This lies in the single-digit nanomolar range.
On the same count and under the same terms, under `Cc1ccc(NC(=O)c2cccc(C(F)(F)F)c2)cc1NC(=O)c1ccc2nc(NC(=O)OC(C)(C)C)sc2c1` stands 36 nM; under `Cc1ccc(NC(=O)c2cccc(C(F)(F)F)c2)cc1NC(=O)c1ccc2nc(NCCCN3CCOCC3)sc2c1`, 78 nM.
In turn, `Cc1ccc(NC(=O)c2cccc(C(F)(F)F)c2)cc1NC(=O)c1ccc2nc(N(C)C(=O)OC(C)(C)C)sc2c1` registered a 50% inhibitory concentration (IC50) with BaF3 [1] of 955 nM.
In turn, `Cc1ccc(NC(=O)c2cccc(C(F)(F)F)c2)cc1NC(=O)c1ccc2nc(NCCN3CCN(C)CC3)sc2c1` had an IC50 in the assay on BaF3 [1] of 58 nM.
Regarding `CNC(=O)Nc1nc2ccc(C(=O)Nc3cc(NC(=O)c4cccc(C(F)(F)F)c4)ccc3C)cc2s1`, the IC50 in the assay with BaF3 [2] was 1280 nM; in the assay with BaF3 [3] it was 94 nM; in the assay with BaF3 [4] it was 301 nM; in the assay with BaF3 [5], 1100 nM; in the assay with BaF3 [6], 5010 nM; in the assay on BaF3 [7], 1610 nM. The IC50 in the assay with BaF3 [8] came out at 1630 nM; with BaF3 [9], 1980 nM; with BaF3 [10], 3140 nM; in the assay on BaF3 [1] it was 21 nM.
Consider `CCNC(=O)Nc1nc2ccc(C(=O)Nc3cc(NC(=O)c4ccc(Cl)c(C(F)(F)F)c4)ccc3C)cc2s1`, for which it took 50 nM to reach half-maximal inhibition in the assay on BaF3 [1] (IC50).
For the compound `Cc1ccc(NC(=O)c2cccc(C(F)(F)F)c2)cc1NC(=O)c1ccc2nc(NC(=O)OC(C)C)sc2c1`, the IC50 was 13500 nM with BaF3 [2]; 268 nM in the assay on BaF3 [3]; 517 nM with BaF3 [4]; 2440 nM with BaF3 [5]; greater than 10000 nM in the assay on BaF3 [6]; 3280 nM in the assay with BaF3 [7]. The half-inhibitory concentration (IC50) with BaF3 [8] was 6110 nM; with BaF3 [9], 12600 nM; with BaF3 [10], greater than 10000 nM; in the assay on BaF3 [1], 30 nM.
The compound `CCNC(=O)Nc1nc2ccc(C(=O)Nc3cc(NC(=O)c4cc(N5CCN(C)CC5)cc(C(F)(F)F)c4)ccc3C)cc2s1` had an IC50 in the assay on BaF3 [1] of 19 nM. In other words, the double-digit nanomolar range.
In the assay with BaF3 [1], `Cc1cc(C)nc(Nc2nc3ccc(C(=O)Nc4cc(NC(=O)c5cccc(C(F)(F)F)c5)ccc4C)cc3s2)n1` registered an IC50 of 53 nM. This IC50 lies about 2.8-fold higher than the previous one.
As to `Cc1ccc(NC(=O)c2cccc(C(F)(F)F)c2)cc1NC(=O)c1ccc2nc(NC(=O)Nc3ccccc3)sc2c1`, it took 94 nM to reach half-maximal inhibition with BaF3 [1] (IC50).
Take `CCNC(=O)Nc1nc2ccc(C(=O)Nc3cc(NC(=O)c4ccc(C(C)(C)C)s4)ccc3C)cc2s1`: the IC50 in the assay with BaF3 [1] turned out to be 12 nM.
In the case of `Cc1ccc(C(=O)Nc2cccc(C(F)(F)F)c2)cc1NC(=O)c1ccc2nc(NC(=O)NC3CCCC3)sc2c1`, the concentration for half-maximal inhibition (IC50) with BaF3 [1] came out at 139 nM. Against the preceding compound, the IC50 is about 12-fold higher.
`Cc1ccc(NC(=O)c2cccc(C(F)(F)F)c2)cc1NC(=O)c1ccc2nc(NC(=O)Oc3ccccc3)sc2c1` gave an IC50 in the assay with BaF3 [1] of 112 nM.
On to `CCNC(=O)N(C)c1nc2ccc(C(=O)Nc3cc(NC(=O)c4cccc(C(F)(F)F)c4)ccc3C)cc2s1`, for which, in the assay with BaF3 [1], the IC50 was greater than 10000 nM.
`Cc1ccc(NC(=O)c2cccc(C(F)(F)F)c2)cc1NC(=O)c1ccc2nc(NC(=O)Nc3cccnc3)sc2c1` came in with an IC50 in the assay with BaF3 [1] of 125 nM. This counts as sub-micromolar.
In the case of `COCCOC(=O)Nc1nc2ccc(C(=O)Nc3cc(NC(=O)c4cccc(C(F)(F)F)c4)ccc3C)cc2s1`, the concentration for half-maximal inhibition (IC50) in the assay with Jurkat [11] was 438 nM; with Jurkat [12], 12 nM; in the assay with BaF3 [1], 8 nM.
On the same counts, the results for `COC(=O)Nc1nc2ccc(C(=O)Nc3cc(NC(=O)c4cccc(C(F)(F)F)c4)ccc3C)cc2s1` are 851 nM, 36 nM and 30 nM.
As for `CCNC(=O)Nc1nc2ccc(C(=O)Nc3cc(NC(=O)c4cccc(C)c4)ccc3C)cc2s1`, the IC50 with BaF3 [1] is 112 nM.
In the assay on BaF3 [1], `CCNC(=O)Nc1nc2ccc(C(=O)Nc3cc(C(=O)Nc4cccc(C(F)(F)F)c4)ccc3C)cc2s1` came in with a half-maximal inhibitory concentration (IC50) of 118 nM.
In the case of `Cc1ccc(NC(=O)c2cccc(C(F)(F)F)c2)cc1NC(=O)c1ccc2nc(N)sc2c1`, half-maximal inhibition with BaF3 [1] (IC50) required 170 nM.
On to `Cc1ccc(NC(=O)c2cccc(C(F)(F)F)c2)cc1NC(=O)c1ccc2nc(Nc3cnccn3)sc2c1`, for which half-maximal inhibition in the assay with BaF3 [1] (IC50) was put at 4 nM.
In the assay with BaF3 [1], `Cc1ccnc(Nc2nc3ccc(C(=O)Nc4cc(NC(=O)c5cccc(C(F)(F)F)c5)ccc4C)cc3s2)c1` yielded an IC50 of 16 nM. Against the preceding compound, the IC50 is about 4-fold higher.
For the compound `COc1ccc(OC(=O)Nc2nc3ccc(C(=O)Nc4cc(NC(=O)c5cccc(C(F)(F)F)c5)ccc4C)cc3s2)cc1`, the IC50 in the assay on BaF3 [1] was 131 nM.
For `Cc1ccc(NC(=O)c2cccc(C(F)(F)F)c2)cc1NC(=O)c1ccc2nc(NCCCN(C)C)sc2c1`, half-maximal inhibition with BaF3 [1] (IC50) was put at 81 nM.
With `CCNC(=O)Nc1nc2ccc(C(=O)Nc3cc(NC(=O)c4ccnc(C(C)(C)C)c4)ccc3C)cc2s1`, the IC50 in the assay with BaF3 [1] turned out to be 9 nM.
Turning to `CCNC(=O)Nc1nc2ccc(C(=O)Nc3cc(NC(=O)c4cccc(C(F)(F)F)c4)ccc3C)cc2s1`, the IC50 was 373 nM in the assay on Jurkat [11], 44 nM in the assay on Jurkat [12] and 16 nM in the assay on BaF3 [1].
As to `Cc1cc(Nc2nc3ccc(C(=O)Nc4cc(NC(=O)c5cccc(C(F)(F)F)c5)ccc4C)cc3s2)nc(C)n1`, the midpoint of inhibition with BaF3 [1], the IC50, lay at 0.6 nM. That is a sub-nanomolar value.
Same read-out and setting: under `Cc1cc(Br)c(NC(=O)c2cccc(C(F)(F)F)c2)cc1NC(=O)c1ccc2nc(NCCN3CCOCC3)sc2c1` stands 2100 nM; under `CCNC(=O)Nc1nc2ccc(C(=O)Nc3cc(NC(=O)c4cccc(Cl)c4)ccc3C)cc2s1`, 104 nM; under `CCNC(=O)Nc1nc2ccc(C(=O)Nc3cc(NC(=O)c4cccc(OC)c4)ccc3C)cc2s1`, 158 nM.
Compound `CCNC(=O)Nc1nc2ccc(C(=O)Nc3cc(NC(=O)c4cc(-n5cnc(C)c5)cc(C(F)(F)F)c4)ccc3C)cc2s1` showed an IC50 with BaF3 [1] of 15 nM.
In the case of `Cc1ccc(NC(=O)c2cccc(C(F)(F)F)c2)cc1NC(=O)c1ccc2nc(NC(=O)NC3CCCC3)sc2c1`, the values for the IC50 in the assay with Jurkat [11], in the assay with Jurkat [12] and in the assay with BaF3 [1] were 812 nM, 62 nM and 16 nM, respectively.
The compound `Cc1cc(Nc2nc3ccc(C(=O)Nc4cc(NC(=O)c5cccc(C(F)(F)F)c5)ccc4C)cc3s2)no1` yielded a half-maximal inhibitory concentration (IC50) in the assay on BaF3 [1] of 8 nM.

What is called IC50 is the midpoint of a concentration-inhibition curve. Low readings indicate greater potency, high ones weaker potency.
